TRPN1 ag = activates the zebrafish TRPN1 channel; HEK293 zebrafish TRPN1-YFP, Fluo-8 calcium fluorescence; 100% = response to 87 µM carbachol; activation, % at 3 µM; 220,000 tested, 0.18% active; AID 1424;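 active = activation above its plate's cutoff, the mean activation of test wells on that plate plus 3 SD, cut at about 19% in these data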;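 also: 0% = DMSO alone and 100% = 87 µM carbachol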
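System: zebrafish TRPN1-YFP in HEK293 cells / Dosing: 3 µM single point / Timing: dye loading 1 h at 37 °C, then 30 min room temperature / Signal: Fluo-8 calcium fluorescence, excitation 470-495 nm, emission 515-575 nm / Read-out basis: percent activation from peak over basal fluorescence ratio, control-normalized / Control set: high carbachol 87 µM, low DMSO alone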
TRPML3 agonist = human mucolipin-3 channel agonism | Q8TDD5 | HEK293 TRPML3-YFP, Fluo-8 calcium fluorescence; 100% = the carbachol control signal | activation, % at 3 µM | 220,000 tested, 0.29% active | AID 1448;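 active = activation above its plate's cutoff, the mean activation of the plate's test wells plus 3 SD, cut at about 12% in these data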;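 also: 0% = DMSO only wells and 100% = carbachol wells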
Target sequence (Q8TDD5 whole entry, looked up): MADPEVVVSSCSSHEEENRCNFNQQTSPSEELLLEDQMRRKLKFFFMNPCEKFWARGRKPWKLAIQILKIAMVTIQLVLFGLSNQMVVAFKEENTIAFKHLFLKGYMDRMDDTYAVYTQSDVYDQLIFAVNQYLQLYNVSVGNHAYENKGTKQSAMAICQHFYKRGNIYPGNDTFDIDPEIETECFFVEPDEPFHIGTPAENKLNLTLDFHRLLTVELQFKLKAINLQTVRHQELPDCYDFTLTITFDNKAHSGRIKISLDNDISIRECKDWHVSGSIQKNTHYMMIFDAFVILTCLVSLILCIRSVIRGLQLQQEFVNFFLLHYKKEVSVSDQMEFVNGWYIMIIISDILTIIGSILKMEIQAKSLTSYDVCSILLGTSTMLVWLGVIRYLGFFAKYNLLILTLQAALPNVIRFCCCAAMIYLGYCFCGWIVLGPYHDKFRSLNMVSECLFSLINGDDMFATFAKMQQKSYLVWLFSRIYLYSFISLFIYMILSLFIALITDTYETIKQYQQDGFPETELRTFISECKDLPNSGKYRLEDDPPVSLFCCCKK
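system = HEK293 cells stably carrying human TRPML3-YFP | doses = one concentration, 3 µM nominal, 0.3% DMSO | timing = dye loading 1 h 37 °C then 30 min ambient, 125 s read | detection = Fluo-8 calcium dye fluorescence, ex 470-495, em 515-575 nm | benchmarks = high control carbachol 87 µM, low control DMSO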
GPR7 antagonist = antagonists of human GPR7 (neuropeptides B/W receptor 1). P48145. 290,000 tested, 1.1% active. inhibition, % at 4.4 µM. GPR7-expressing cells, fluorescence antagonist assay; in the data active = inhibition above about 16%, passing the limit was not always enough;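 also: cells stimulated with the agonist NPW; 0% = agonist with vehicle and 100% = vehicle without agonist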
OX1R antag-1 = antagonists of human orexin 1 receptor; CHO/OX1R cells, Fluo-8 calcium fluorescence, orexin A; O43613; inhibition, % at 5 µM; 330,000 tested, 0.43% active;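 active = inhibition above its plate's threshold, mean inhibition of all tested compounds on the plate plus 3 SD, cut at about 37% in these data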;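 also: 0% = orexin A challenge wells and 100% = SB-334867-A antagonist wells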
OX1R antag-2 = blocks the human orexin 1 receptor | O43613 | OX1R-expressing cells, FRET antagonist read-out | inhibition, % at 6.6 µM | 330,000 tested, 1.8% active | AID 485270; in the data active = inhibition mostly above about 38%, no sharp cut-off; inactive = mostly below about 40%;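 also: 0% = agonist challenge alone and 100% = reference antagonist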
CHO parental Ca = signal in parental CHO cells, OX1R antagonist counter-screen; parental CHO-K1, ATP-induced calcium, Fluo-8 fluorescence; inhibition, % at 5.6 µM; 330,000 tested, 0.63% active; AID 463079;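 active = inhibition above that plate's mean sample inhibition plus 3 SD, cut at about 26% in these data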;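 also: 0% = ATP-challenged DMSO wells and 100% = DMSO wells without ATP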
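Test system: untransfected parental CHO cell line. Compound: one dose, 5.6 µM nominal. Detection: intracellular calcium via Fluo-8 no-wash fluorescent dye. Measure: % inhibition. Benchmarks: ATP-challenged DMSO wells low, unchallenged DMSO wells high.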
* hit, by the source's call. This is a sample that favours compounds with a hit; in the whole collection about 3.2% have one here.

For CCc1cccc(C)c1NC(=O)CN(C)Cc1ccc(Br)cc1 the results were TRPN1 ag -2, TRPML3 agonist -1, GPR7 antagonist 3, OX1R antag-1 9, OX1R antag-2 21 and CHO parental Ca 40*.
Screening COc1ccc(CNC(=O)c2cc3c(C)nc4ccccc4c3o2)c(OC)c1 returned TRPN1 ag 4, TRPML3 agonist 2, GPR7 antagonist 0, OX1R antag-1 -12, OX1R antag-2 56* and CHO parental Ca 57*.
Screening Cn1c(Cc2ccccc2)nnc1SCC(=O)c1ccc(Br)s1 returned TRPN1 ag 0, TRPML3 agonist 38*, GPR7 antagonist -8, OX1R antag-1 -23, OX1R antag-2 14 and CHO parental Ca -8.
C[C@H](NC(=O)c1nc[nH]c1C(=O)N[C@@H](CCCCN)C(=O)OC(C)(C)C)C(=O)OCc1ccccc1 was read as OX1R antag-1 4, OX1R antag-2 8 and CHO parental Ca -8.
Screening O=C(c1ccc(F)cc1)N1CCN2C(=O)c3ccccc3C12c1ccc(Cl)cc1 (centres undefined) returned TRPN1 ag 0, TRPML3 agonist 0, GPR7 antagonist 16*, OX1R antag-1 -28, OX1R antag-2 27 and CHO parental Ca -26.
`NNC(=O)c1n[nH]c2c1CC(C1CCCCC1)CC2` (centres undefined) gave OX1R antag-1 -8, OX1R antag-2 25 and CHO parental Ca -6.
Screening COc1ccc(CN(C)CC(=O)Nc2ccccc2C(=O)NC2CC2)cc1OC returned OX1R antag-1 -14, OX1R antag-2 7 and CHO parental Ca -8.
Screening CN(C)c1ccc(/C=N/NC(=O)CCCO)cc1 returned TRPN1 ag 2, TRPML3 agonist 1, GPR7 antagonist -11, OX1R antag-1 -12, OX1R antag-2 7 and CHO parental Ca 7.
COc1cc(/C=C/C(=O)c2ccc3c(c2)OCO3)cc(Cl)c1O was read as GPR7 antagonist 18, OX1R antag-1 49*, OX1R antag-2 13 and CHO parental Ca 44*.
Screening Nc1cc(Cl)ccc1Nc1ccncc1 returned GPR7 antagonist 5.
`S=C(NCCC(c1ccccc1)c1ccccc1)Nc1cccc(Cl)c1` gave TRPN1 ag 1, TRPML3 agonist 1, GPR7 antagonist -4, OX1R antag-1 27, OX1R antag-2 68 and CHO parental Ca 6.
CN1CCN(S(=O)(=O)c2ccc(C(=O)Nc3ccccc3)cc2)CC1 was read as TRPN1 ag 1, TRPML3 agonist 0, GPR7 antagonist -1, OX1R antag-1 1, OX1R antag-2 -1 and CHO parental Ca -6.
Cc1ccc(Br)cc1S(=O)(=O)N1CCN(c2ccccc2)CC1 was read as TRPN1 ag -2, TRPML3 agonist 0, GPR7 antagonist -3, OX1R antag-1 -21, OX1R antag-2 1 and CHO parental Ca 36*.
For O=C(O)CCCNc1cc(N2CCN(C(=O)c3ccco3)CC2)c2noc3c2c1C(=O)c1ccccc1-3 the results were GPR7 antagonist -14, OX1R antag-1 -20, OX1R antag-2 58* and CHO parental Ca -16.
For O=C(Nc1cccc(-c2csc(-c3ccccc3)n2)c1)c1cccs1 the results were TRPN1 ag 0, TRPML3 agonist 1, GPR7 antagonist -20, OX1R antag-1 0, OX1R antag-2 67* and CHO parental Ca -6.
`CN1CCN(C2=Cc3ccccc3Sc3cc(F)c(F)cc32)CC1` gave TRPN1 ag 1, TRPML3 agonist 0, GPR7 antagonist 0, OX1R antag-1 -21, OX1R antag-2 12 and CHO parental Ca -4.
COc1ccc(NC(=O)/C(C#N)=C\c2ccc(N3CCOCC3)o2)cc1 was read as TRPN1 ag 49*, TRPML3 agonist 40*, GPR7 antagonist 10, OX1R antag-1 54*, OX1R antag-2 59* and CHO parental Ca 47*.

High-throughput results from PubChem BioAssay.
